High-throughput results deposited in PubChem by Broad Institute.
Only some compounds are listed: those with a hit (about 3% of all), similar ones and a draw of the others.
S100A4 MyoIIA: inhibitors of S100A4-myosin IIA peptide binding, primary screen, biochemical, fluorescence polarization, TAMRA-MyoIIA peptide; Protein S100-A4 (Homo sapiens), P26447; inhibition, % at 10.7 µM; 360,000 compounds, 0.14% hits;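 active = mean inhibition of at least 70% across replicates, with every replicate also reaching that level; inconclusive = mean inhibition reaches 70% but some replicates fall short; inactive = mean inhibition below 70%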
Target sequence (P26447 whole entry, looked up): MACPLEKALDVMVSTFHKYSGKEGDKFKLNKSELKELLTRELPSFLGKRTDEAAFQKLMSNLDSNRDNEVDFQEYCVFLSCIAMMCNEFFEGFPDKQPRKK
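Assay system: human S100A4 monomer with TAMRA-labelled myosin IIA peptide / Buffer or medium: Calcium-containing HEPES buffer, pH 7.2 / Reagent: TAMRA-labelled myosin IIA heavy-chain peptide probe, 5 nM / Compound: one dose per compound / Timing: polarization read 5 min after assay mix addition, stable 5–60 min / Benchmarks: neutral control DMSO, positive control TFP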
Cneo AK release: Cryptococcus neoformans cell lysis inducers, primary screen, AK release luminescence, single concentration | C. neoformans lysis, adenylate kinase release luminescence, 4 h; normalised: neutral wells 0, clomiphene wells 100 | lysis activity, % at 15 µM | 360,000 compounds, 0.2% hits;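 active = mean lysis activity across replicates of at least 80%, whatever share of replicates individually reach that level; inactive = mean lysis activity below 80%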
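Test system: log-phase Cryptococcus neoformans yeast cells; Quantity: yeast cell density of 5 × 10^6 cells/mL; Buffer or medium: YPD; Doses: single compound concentration per well; Timing: 4 h at 37 °C static, read 1 h later; Measured by: AK luminescence; Read-out basis: lysis from increased AK signal; Control set: Clomiphene as positive control.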
SIRT5 block: SIRT5 desuccinylase inhibitors, primary screen, biochemical, fluorescence imaging, single point, set 5 | Purified SirT5, succinyl-peptide AMC, trypsin-coupled fluorescence | inhibition, % at 15 µM | 330,000 compounds, 1.1% hits | AID 652115, 2013; in the data active = inhibition above about 15%; inconclusive = no clear call, values can overlap the other calls
Target sequence (Q9NXA8 whole entry, looked up): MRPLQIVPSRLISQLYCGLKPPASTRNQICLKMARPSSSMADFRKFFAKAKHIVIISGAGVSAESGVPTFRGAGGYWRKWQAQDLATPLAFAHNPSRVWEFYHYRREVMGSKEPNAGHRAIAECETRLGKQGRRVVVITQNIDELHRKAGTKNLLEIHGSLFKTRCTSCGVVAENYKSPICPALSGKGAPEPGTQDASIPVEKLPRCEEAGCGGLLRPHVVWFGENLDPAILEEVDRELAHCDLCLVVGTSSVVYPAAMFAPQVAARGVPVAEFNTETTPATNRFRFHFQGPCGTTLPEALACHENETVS
PGC1a acetyl inh: inhibitors of PGC1a acetylation signal, primary screen, cell-based, U2OS, AlphaScreen, inhibitor mode; AlphaScreen anti-acetyl-lysine; with virally co-expressed GCN5 acetyltransferase; inhibition, % at 15.6 µM; 350,000 compounds, 0.17% hits; AID 651687, 2012;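 active = every replicate shows inhibition of at least 40%; inconclusive = mean inhibition at least 40% but some replicate below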;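 also: 0% = neutral control wells and 100% = positive control wells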
C2C12 statin: suppressors of statin myotoxicity in C2C12 myotubes, primary screen, cell-based, single point, plate reader. C2C12 myotubes + simvastatin, ATP luminescence, 48 h; scaled: DMSO 0, geranylgeraniol control 100. rescue of ATP level, % at 7.49 µM. 330,000 compounds, 0.78% hits. AID 602340, 2012;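 active = mean ATP rescue above about 67%, or every replicate alone reaching that limit, limit read from the data, passing the limit was not always enough; inconclusive = no clear call, values can overlap the other calls; inactive = mean under the limit and some replicate under it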;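 also: myotubes were challenged with 10 µM simvastatin during compound exposure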
rRNA inh HTS: reduced GFP signal of wild-type E. coli, primary screen, bacterial rRNA inhibitor project, GFP/RFP fluorescence, OD600, single point; E. coli WT GFP vs humanized-ribosome RFP mutants, 24 h; stronger effect = lower value; DMSO median 0, no signal -100; GFP signal change (wild-type ribosome), % (test concentration not listed); 350,000 compounds, 1.6% hits; AID 720706, 2013;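 active = significant combined selectivity score with lowered wild-type GFP, culture density cut under 30%, mutant RFP and density less affected; inactive = any of these conditions unmet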
The depositor's hits bear a star; ? = inconclusive; · = not tested or not shown; ! = not confirmed by another sample.

SMILES | S100A4 MyoIIA | Cneo AK release | SIRT5 block | PGC1a acetyl inh | C2C12 statin | rRNA inh HTS
C[C@H](CO)N1C[C@H](C)[C@@H](CN(C)C(=O)NC2CCCCC2)OCCCC[C@H](C)Oc2ccc(NC(=O)Nc3cccc4ccccc34)cc2C1=O | -5 | -2 | 0 | 9 | 122* | -1
COc1ccc(C(=O)Nc2ccc3c(c2)OC[C@@H](C)NC[C@@H](C)[C@H](OC)CN(C)C3=O)cc1 | 16 | 2 | -3 | -4 | 1 | 0
O=C(Nc1cc(F)ccc1F)N1C[C@H]2[C@@H](c3ccccc31)[C@H](CO)N2Cc1ccncc1 | 9 | 1 | 0 | 12 | 9 | -3
Cc1ccc(S(=O)(=O)Nc2ccc3c(c2)C(=O)N([C@H](C)CO)C[C@H](C)[C@@H](CN(C)S(=O)(=O)c2ccccc2)OCCCC[C@@H](C)O3)cc1 | 6 | -1 | 4 | -1 | · | 4
CCOC(=O)Cn1c(=O)oc2cc(S(=O)(=O)N(C)c3ccc(OC)cc3)ccc21 | -1 | -4 | -3 | -2 | -3 | -8
CC(NCCC1(Cc2ccccc2Cl)CCOC(C)(C)C1)c1cccs1 (stereo not drawn) | -1 | 1 | -2 | -2 | -1 | -39*
O=C(CSc1ccc(Cl)cc1)N1CCN(c2c(Cl)cccc2[N+](=O)[O-])CC1 | · | 18 | · | -1 | 67* | ·
COc1cccc(N2CCN(CC(=O)Nc3ccccc3C(=O)NCCc3ccccc3)CC2)c1 | 2 | -2 | -4 | · | -107 | ·
COc1ccccc1-c1nnc(C2CCN(S(=O)(=O)c3cccc([N+](=O)[O-])c3)CC2)o1 | -2 | 1 | 3 | · | 0 | -22*
Cc1nc2nc(CSc3nnc(C)s3)cc(=O)n2[nH]1 | -7 | 2 | -2 | -9 | 107*! | 2
Cc1ccccc1N1CC(C(=O)O)CC1=O (stereo not drawn) | 2 | 0 | 29* | -5 | -1 | 11
Cc1nn(Cc2ccccc2)c(C)c1NC(=O)CSc1nnc(-c2cc(Cl)ccc2O)n1C | 0 | 1 | 0 | 4 | -16 | -20*
Fc1cccc(Cl)c1Cn1nnc(-c2ccc(N3CCOCC3)cc2)n1 | · | 1 | · | 5 | 99* | ·
C[C@@H]1CCCCO[C@H](CN(C)Cc2ccc(C(F)(F)F)cc2)[C@H](C)CN([C@H](C)CO)C(=O)c2cc(NC(=O)Nc3ccccc3)ccc2O1 | · | 3 | · | 16 | · | 3
C[C@@H]1CN([C@H](C)CO)S(=O)(=O)c2ccc(C#Cc3ccc(F)cc3)cc2O[C@H]1CN(C)S(=O)(=O)c1ccc(F)cc1 | 2 | 7 | 26* | -3 | -3 | 2
C[C@@H]1CN([C@@H](C)CO)C(=O)c2cc(NC(=O)Nc3cccc4ccccc34)ccc2O[C@@H](C)CCCCO[C@@H]1CN(C)C(=O)NC1CCCCC1 | -10 | -2 | 5 | 9 | 51 | -1
CCCc1nc2oc3ccccc3c(=O)c2c(=O)n1-c1ccc(C)cc1 | 2 | -1 | 0 | 12 | · | -46*
O=C(c1cccnc1)N1CC[C@@H]2[C@H](CO)Nc3ccc(C#Cc4cccnc4)cc3[C@@H]21 | -4 | 3 | -14 | 5 | -34 | -1
CS(=O)(=O)c1ncc(Cl)c(C(=O)Nc2ccc(N3CCOCC3)cc2)n1 | · | · | · | -81 | · | ·
O=C(NCC(=O)N1CCN(C(c2ccccc2)c2ccccc2)CC1)c1ccc(Br)o1 | -4 | 3 | 0 | · | 10 | 0
Cn1cc(C(=O)Nc2ccc(F)c(F)c2)cn1 | · | 2 | · | 44 | 90* | ·
COc1ccc(CN2C(=O)c3ccccc3C2c2nnnn2Cc2ccccc2)cc1OC (stereo not drawn) | 0 | · | -3 | · | · | -6
Cc1ccc(NC(=O)C2CCCN(S(=O)(=O)c3cccnc3)C2)cc1C (stereo not drawn) | -6 | · | 18* | 6 | -3 | -1
C[C@H]1CCCCO[C@H](CN(C)Cc2ccc(Cl)c(Cl)c2)[C@@H](C)CN([C@@H](C)CO)C(=O)c2cc(NC(=O)CCC(F)(F)F)ccc2O1 | -1 | 1 | 15* | 16 | · | -3
CN(C)S(=O)(=O)c1cccc(NC(=O)CCCSc2ccccc2)c1 | -1 | 1 | 10 | -3 | 1 | 5
SMILES | S100A4 MyoIIA | Cneo AK release | SIRT5 block | PGC1a acetyl inh | C2C12 statin | rRNA inh HTS
C[C@@H]1CN([C@@H](C)CO)C(=O)Cc2cc(NS(=O)(=O)c3ccc(F)cc3)ccc2O[C@@H]1CN(C)C(=O)Nc1ccc2c(c1)OCO2 | · | · | · | -10 | -6 | -1
O=C(c1ccccc1)c1nccn1-c1ccc(Cl)nn1 | -1 | -2 | -5 | 7 | · | -36*
COc1ccccc1/C=C/C=N/NC(=O)CCn1cnc2ccccc21 | -2 | -3 | 2 | -6 | · | -35*
Cc1ccc(-n2cnc3cc(NCc4cccs4)ccc32)cc1 | · | 6 | · | 14 | -7 | ·
CCN(C(=O)COC(=O)CNC(=O)c1ccccc1C)C1=CCCCC1 | 0 | 2 | 24* | 11 | 8 | ·
Fc1ccc2c(c1)/C(=N/Nc1ccccn1)CCS2 | -4 | · | 0 | 6 | · | -22*
O=C(C[C@@H]1C[C@H]2c3cc(NS(=O)(=O)c4ccc(F)cc4)ccc3O[C@H]2[C@@H](CO)O1)N1CCCCC1 | -12 | 44 | 2 | -8 | 0 | -2
CN1c2ccc(-c3cccc(F)c3)cc2[C@@H]2[C@@H](CCN2C(=O)c2ccccc2F)[C@H]1CO | 9 | 2 | -2 | -5 | 1 | -8
CC1=Nn2c(nnc2-c2n[nH]c3c2CCC3)SC1 | · | 2 | · | 5 | -15 | ·
C=CCN(c1ccc(C(=O)Nc2ccc3c(c2)n(C)c(=O)n3C)cc1)S(C)(=O)=O | 0 | 1 | 0 | 7 | -3 | -9
O=C(C[C@@H]1CC[C@H]2[C@@H](COC[C@H](O)CN2Cc2ccc(Oc3ccccc3)cc2)O1)N1CCCCC1 | 3 | 0 | -1 | -11 | 35 | -21
CSCCC(NS(=O)(=O)c1ccccc1)C(=O)OCc1nc2ccsc2c(=O)[nH]1 (stereo not drawn) | -1 | 21 | -3 | · | 10 | 2
COc1ccc(S(=O)(=O)N2CC3(CN(Cc4ccccc4OC)[C@H](CO)c4[nH]c5cc(OC)ccc5c43)C2)cc1 | · | · | · | -21 | · | 1
COc1ccc(S(=O)(=O)Nc2ccc3c(c2)CC(=O)N([C@@H](C)CO)C[C@@H](C)[C@H](CN(C)Cc2ccc(-c4ccccc4)cc2)O3)cc1 | -7 | 1 | -5 | -23 | 140* | -3
COCC(=O)N(C)C[C@H]1Oc2ncc(-c3ccccc3F)cc2C(=O)N([C@@H](C)CO)C[C@H]1C | -2 | 87* | -14 | 7 | -9 | 3
CCC(C)NCCOCCOc1ccc(Cl)c2ccccc12 (stereo not drawn) | -7 | 4 | -4 | -3 | -1 | -53*
COc1cccc(NC(=O)N(C)C[C@H]2Oc3cc(-c4ccccc4F)ccc3S(=O)(=O)N([C@@H](C)CO)C[C@H]2C)c1 | -6 | -1 | 19* | 3 | -22 | -4
Cc1noc(C)c1S(=O)(=O)Nc1ccc2c(c1)C(=O)N([C@@H](C)CO)C[C@@H](C)[C@@H](CN(C)CC1CCCCC1)OCCCC[C@@H](C)O2 | 17 | 2 | -6 | 85* | -21 | 1
